Experimental data reported in ChEMBL document CHEMBL3108767, “Thioester Bonds of Thiocoraline Can Be Replaced with NMe-Amide Bridges without Affecting Its DNA-Binding Properties” (ACS Med Chem Lett, 2014).
Calls of active or inactive are those of the source. No cut-off for these calls is given here.

How the values were obtained:
[1] = Binding affinity to [alpha-32P]dATP labeled HexB DNA (unknown origin) at 0.1 to 500 uM by DNase 1 footprinting assay
Summary of the method: (§1)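 Each radiolabeled fragment (MS2, HexA or HexB) incubated with ligand at 14 concentrations from 500 down to 0.1 μM, then cleaved with DNase I. Gel tracks compared with GA purine markers and solvent-only DNA to find regions of attenuated cleavage as footprints.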

[2] = Binding affinity to 3'-end [alpha32P]dATP labeled tyrT plasmid DNA (unknown origin) assessed as change in band shift at 10 to 50 uM
Summary of the method: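 tyrT DNA fragment incubated with ligand; a control lane received the solvent conditions alone. Samples were run on a native gel, and binding was scored as DNA bands that migrated more slowly than the control.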

DNA = test: Binding affinity to [alpha-32P]dATP labeled HexA DNA (unknown origin) at 0.1 to 500 uM by DNase 1 footprinting assay
[3] = Binding affinity to [alpha-32P]dATP labeled MS2 DNA (unknown origin) at 0.1 to 500 uM by DNase 1 footprinting assay; summary of the method: as §1
[4] = Binding affinity to ATGGAT MS2 DNA (unknown origin) by DNase 1 footprinting assay
Summary of the method: (§2)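 Radiolabeled MS2, HexA or HexB DNA fragments incubated with ligand at 14 concentrations (500, 400, 300, 200, 100, 80, 60, 40, 20, 10, 5, 1, 0.5, 0.1 μM), then digested with DNase I. Products resolved on gels alongside GA purine markers and solvent-only DNA controls. C50 is the ligand concentration that reduced footprint band intensity by 50%.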

[5] = Binding affinity to ACGACT MS2 DNA (unknown origin) by DNase 1 footprinting assay; summary of the method: as §2
[6] = Binding affinity to GACGTA MS2 DNA (unknown origin) by DNase 1 footprinting assay; summary of the method: as §2
[7] = Binding affinity to TATATA HexB DNA (unknown origin) by DNase 1 footprinting assay; summary of the method: as §2
[8] = Binding affinity to GGATAG MS2 DNA (unknown origin) by DNase 1 footprinting assay; summary of the method: as §2
[9] = Binding affinity to fluorophore labeled FAM-ACATGT-dabcyl (unknown origin) assessed as change in melting temperature at 100 uM by fluorescence assay
Summary of the method: (§3)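 Duplexes made from fluorescently labeled oligonucleotides, each carrying the site of interest at its center. Melting run at 0.25 μM duplex DNA in 10 mM sodium phosphate pH 7.4 with 100 mM NaCl. Relative fluorescence was followed against temperature and normalized to the same initial value. First derivatives of the melting profiles were used to read transitions.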

[10] = Binding affinity to fluorophore labeled FAM-CACGTG-dabcyl (unknown origin) assessed as change in melting temperature at 100 uM by fluorescence assay; summary of the method: as §3
[11] = Binding affinity to CGCGAT HexB DNA (unknown origin) by DNase 1 footprinting assay; summary of the method: as §2
[12] = Binding affinity to fluorophore labeled FAM-GTGCAC-dabcyl (unknown origin) assessed as change in melting temperature at 100 uM by fluorescence assay; summary of the method: as §3
[13] = Binding affinity to fluorophore labeled FAM-ACATCT-dabcyl (unknown origin) assessed as change in melting temperature at 100 uM by fluorescence assay; summary of the method: as §3
[14] = Binding affinity to fluorophore labeled FAM-AATATT-dabcyl (unknown origin) assessed as change in melting temperature at 100 uM by fluorescence assay; summary of the method: as §3
[15] = Binding affinity to CGTACG HexB DNA (unknown origin) by DNase 1 footprinting assay; summary of the method: as §2
[16] = Binding affinity to CTCGAG HexB DNA (unknown origin) by DNase 1 footprinting assay; summary of the method: as §2

Row | SMILES | Activity [1] | Activity [2] | Activity (DNA) | Activity [3] | C50 [4] | C50 [5] | C50 [6] | C50 [7] | C50 [8] | ΔTm [9] | ΔTm [10] | C50 [11] | ΔTm [12] | ΔTm [13] | ΔTm [14] | C50 [15] | C50 [16]
1 | CS[C@H]1SC[C@H]2C(=O)N(C)[C@@H](C(C)C)C(=O)OC[C@@H](NC(=O)c3cnc4ccccc4n3)C(=O)N[C@@H](C)C(=O)N(C)[C@@H]1C(=O)N(C)[C@@H](C(C)C)C(=O)OC[C@@H](NC(=O)c1cnc3ccccc3n1)C(=O)N[C@@H](C)C(=O)N2C | Active | Active | Active | Active | – | – | – | – | – | – | – | – | – | – | – | – | –
2 | COCCOCCOCC(=O)NC[C@H]1C(=O)N(C)C[C@@H](NC(=O)c2nc3ccccc3cc2O)C(=O)NCC(=O)N(C)[C@H]2CSSC[C@@H](C(=O)N1C)N(C)C(=O)CNC(=O)[C@H](NC(=O)c1nc3ccccc3cc1O)CN(C)C(=O)[C@H](CNC(=O)COCCOCCOC)N(C)C2=O | – | inactive | – | – | – | – | – | – | – | – | – | – | – | – | – | – | –
3 | CSC[C@H]1C(=O)N(C)C[C@@H](NC(=O)c2nc3ccccc3cc2O)C(=O)NCC(=O)N(C)[C@H]2CSSC[C@@H](C(=O)N1C)N(C)C(=O)CNC(=O)[C@H](NC(=O)c1nc3ccccc3cc1O)CN(C)C(=O)[C@H](CSC)N(C)C2=O | – | Active | – | – | 110 µM | 102 µM | 95 µM | 28 µM | 131 µM | 4.5 °C | 7.6 °C | 22 µM | 0.7 °C | 2.2 °C | 1.4 °C | 13 µM | 17 µM
